This is an account of results in ChEMBL document CHEMBL1152550, “Synthesis and structure-activity relationships of N-aryl(indol-3-yl)glyoxamides as antitumor agents” (Bioorg Med Chem, 2009).

Bounds are passed on as bounds.

Assay type in all cases: functional, cell-based
Assay [1] is described as follows: Cytotoxicity against human KB/HeLa cells after 48 hrs by XTT assay.
Assay [2] relates to SK-OV-3. Briefly: Cytotoxicity against human SKOV3 cells after 48 hrs by XTT assay. Conditions: SK-OV-3, 48 h. On the technique in general: Formazan colour is commonly taken as a measure of viable cells.
Assay [3] concerns L1210. Nature of the assay: Cytotoxicity against mouse L1210 cells after 48 hrs by XTT assay. Conditions: L1210, 48 h.
A short description of assay [4]: Cell cycle arrest in human KB/HeLa cells assessed as accumulation in G2/M phase by cytometric analysis. In a few lines:
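HeLa/KB cells; nuclei isolated with detergent lysis, trypsin, RNA digestion and spermine chromatin stabilisation, then stained stoichiometrically with propidium iodide. Read by flow cytometry with doublet discrimination, FL2 detector collecting 564–606 nm emission; DNA histograms analysed for cell cycle phase distribution across a concentration series (dose–response).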

Broadly, the IC50 is the midpoint of a concentration-inhibition curve. Turning to `O=C(Nc1ccc(Br)cc1)C(=O)c1cn(Cc2ccc(F)cc2)c2ccccc12`, the IC50 in assay [1], in assay [2] and in assay [3] was 3.88 µM in each case.
In the case of `O=C(Nc1ccncc1)C(=O)c1cn(Cc2ccc(Cl)cc2)c2ccccc12` [INDIBULIN], the Activity entry in assay [4] was “Dose-dependent effect”. Besides, the IC50 in assay [1] was determined as 0.044 µM; in assay [2], 0.077 µM; in assay [3], 0.044 µM.
For `O=C(C(=O)N1CCN(c2ccncc2)CC1)c1cn(Cc2ccc(F)cc2)c2ccccc12`, the 50% inhibitory concentration (IC50) in assay [1] is above 10 µM; in assay [2] it was above 10 µM; in assay [3], 3.96 µM.
For the compound `O=C(Nc1cccnc1)C(=O)c1cn(Cc2ccc(F)cc2)c2ccccc12`, the IC50 in assay [1], in assay [2] and in assay [3] was 4.69 µM each time.
As for `CCOC(=O)c1ccc(NC(=O)C(=O)c2cn(Cc3ccc(F)cc3)c3ccccc23)cc1`, the IC50 in assay [1], in assay [2] and in assay [3] was 3.94 µM in each case.
With `O=C(Nc1ccc(F)cc1)C(=O)c1cn(Cc2ccc(F)cc2)c2ccccc12`, the IC50 in assay [1] was 7.94 µM; in assay [2], above 10 µM; in assay [3], 4.48 µM.
In the case of `O=C(Nc1ccncc1)C(=O)c1cn(Cc2ccc(F)cc2)c2ccccc12`, in assay [4], the Activity entry is “Dose-dependent effect”. The IC50 in assay [1] turned out to be 0.054 µM; in assay [2], 0.455 µM; in assay [3] it was 0.455 µM.
For `N#Cc1ccc(NC(=O)C(=O)c2cn(Cc3ccc(F)cc3)c3ccccc23)cc1`, the IC50 in assay [1], in assay [2] and in assay [3] was above 10 µM throughout.
Regarding `O=C(Nc1ccc([N+](=O)[O-])cc1)C(=O)c1cn(Cc2ccc(F)cc2)c2ccccc12`, the IC50 in assay [1], in assay [2] and in assay [3] was above 10 µM throughout.
For `COc1cc(NC(=O)C(=O)c2cn(Cc3ccc(F)cc3)c3ccccc23)cc(OC)c1OC`, the concentration for half-maximal inhibition (IC50) in assay [1] was 0.378 µM; in assay [2] it was 3.78 µM; in assay [3] it was 0.378 µM.
`O=C(Nc1ccccn1)C(=O)c1cn(Cc2ccc(F)cc2)c2ccccc12`: the figures for the IC50 in assay [1], in assay [2] and in assay [3] were above 10 µM, above 10 µM and 8.3 µM, respectively.
